Only some compounds are listed: those with a hit (about 3.1% of all), similar ones and a draw of the others.
hERG protect: hERG (human) protection from proarrhythmic block. Q12809. CHO-hERG, FluxOR thallium flux, dofetilide IC70 present. activation (rescue from dofetilide block), less the hit threshold, % at 10 µM. 310,000 compounds, 0.51% hits. AID 1511;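 active = activation above the mean of controls blocked by dofetilide plus 5 SD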;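 also: thallium influx through hERG after potassium depolarization seen as dye fluorescence rise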
KCNK9 inh: inhibitors of human KCNK9 two-pore domain potassium channel | Q9NPC2 | HEK293 KCNK9, FluxOR thallium flux fluorescence; active compounds read low | B-score at 10 µM | 310,000 compounds, 1.2% hits | AID 488922;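 active = ratio B-score over 3 SD below the library mean, with starting fluorescence within 5 SD of its mean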;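 also: negative B-score means less thallium flux so channel inhibition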
KCNK3 block: human KCNK3 channel inhibition, primary screen; CHO-KCNK3 thallium flux, FluxOR fluorescence; active compounds read low; B-score at 10 µM; 340,000 compounds, 0.84% hits; AID 602410;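 active = B-score under library mean minus 4 SD, starting fluorescence ratio at most library mean plus 5 SD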;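 also: more negative B-score means stronger inhibition of thallium flux through KCNK3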
KCNQ1 act: human KCNQ1 channel potentiation or activation; P51787; CHO-K1 KCNQ1, thallium flux FluxOR fluorescence; active compounds read high; B-score at 10 µM; 310,000 compounds, 0.35% hits; AID 2648;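 active = fluorescence ratio B-score, a plate-corrected score, at least three library SD, with initial intensity B-score within 5 SD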
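Test system: CHO-K1 cells stably expressing KCNQ1 / Medium: assay buffer / Also added: depolarizing K+/Tl+ stimulus, K2SO4 and Tl2SO4 each 12.5 mM in 5x stock / Incubation: 90 min dye loading and 20 min compound exposure, both at room temperature / Signal: thallium influx via FluxOR fluorescence, kinetic imaging / Evaluation: B score of baseline-normalized fluorescence ratio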
KCNQ1 inh: inhibitors of human KCNQ1 potassium channel. 310,000 compounds, 1.3% hits. P51787. B-score at 10 µM. CHO-K1 KCNQ1, FluxOR thallium flux fluorescence; active compounds read high;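 active = compounds whose thallium flux B-score, printed positive for inhibition, exceeds three library SD while starting fluorescence stays within three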;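 also: channel opened by potassium depolarization with thallium stimulus after 20 min compound exposure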
KCNK3 inh conf: human KCNK3 channel inhibition, confirmation assay; shares compounds with KCNK3 block; CHO-KCNK3 thallium flux, FluxOR fluorescence; 0% buffer, 100% carvedilol maximal block; ratio percent of control, % at 10 µM; 2,400 compounds, 99% hits; AID 651638;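 active = ratio percent of control, averaged over triplicates, above buffer control mean plus 5 SD, cut at about 64% in these data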;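 also: ratio is the fluorescence rise from min to max over baseline after thallium stimulus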
KCNK3 noninduced: activity in cells without induced KCNK3 expression; shares compounds with KCNK3 block; non-induced KCNK3 parental cells, FluxOR thallium flux; active compounds read low; thallium flux ratio (lower = more inhibition) at 10 µM; 2,400 compounds, 40% hits; AID 651747;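 active = thallium flux ratio, averaged over three wells, more than 5 SD below the buffer control mean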;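 also: host cells are CHO cells without KCNK3 induction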
Numbers stand for hits; – = inactive; · = no result shown.

SMILES	hERG protect	KCNK9 inh	KCNK3 block	KCNQ1 act	KCNQ1 inh	KCNK3 inh conf	KCNK3 noninduced
CCOC(=O)c1sc2nc(C)nc(NCc3ccc(Cl)cc3)c2c1C	–	–	-10.6	–	–	121.3	0.133
CN(CCO)c1nc(N)c(C#N)c(CC#N)c1C#N	–	–	–	–	–	·	·
CCCCCn1c(N)c(-c2nc3ccccc3s2)c2c([N+](=O)[O-])nn(C)c(=O)c21	–	–	-11	–	11	102	0.15
CSCC[C@H](NC(=O)c1ccc(Cl)c(S(=O)(=O)N2CCCC2)c1)c1nc2ccccc2[nH]1	–	–	-11	–	–	107	–
COc1ccc(CN(CC(=O)NCc2ccc(F)cc2)C(=O)CCC(=O)Nc2ccccn2)cc1	–	–	–	–	–	·	·
N=C1S/C(=C\c2ccco2)C(=O)N1c1ccc2c(c1)OCO2	–	–	–	–	–	·	·
O=C(Cc1cccs1)Nc1cccc(-c2nc3ccccc3o2)c1	–	–	-8.8	–	–	133	0.14
Cc1ccc(NC(=O)c2cc(C)nc3ccccc23)c(Br)c1	–	-8	-10	–	–	94	–
Cc1noc(C)c1COc1ccccc1C(=O)NCCc1ccccc1	·	·	–	·	·	·	·
COc1ccc(SCCN2CC[C@@H](C(C)(C)C)CCC2=O)cc1	·	·	–	·	·	·	·
CS(=O)(=O)N(CC(=O)N1CCc2ccccc2C1)c1cccc([N+](=O)[O-])c1	–	–	–	–	–	·	·
CCOC(=O)C1CCN(C(=O)COC(=O)/C=C/c2ccc([N+](=O)[O-])cc2)CC1	·	·	–	·	·	·	·
COc1ccc(/C(C)=N/NS(=O)(=O)c2cc(C)ccc2C)c(OC)c1	–	–	-10	–	–	97	–
CN1C(=O)CSc2ccc(NC(=O)Nc3ccccn3)cc21	–	–	–	–	–	·	·
CC1=CC2=NC(=O)/C(=C/c3coc4ccc(Cl)cc4c3=O)C(=N)N2O1	–	–	-9.2	–	10	134	0.087
O=C(N/N=C/c1c[nH]c2ccccc12)c1ccn(Cc2ccc(Cl)cc2Cl)n1	–	–	-9.3	–	–	106	0.15
Cc1cccc(NC(=O)COC(=O)c2ccc(C)c(S(=O)(=O)N3CCCCC3)c2)c1	·	·	-12	·	·	97	–
COc1ccc(Cl)cc1C(=O)N(Cc1nc(-c2cccc(C)c2)no1)C(C)C	–	–	–	–	–	·	·

Assay outcomes as filed in PubChem BioAssay.
